Assay results reported in PMC3190289 (Clinical and Experimental Gastroenterology, 2011).
Where two headings read alike, the source gives them in different places.

Tests used:
[1] = Plasma pharmacokinetics after single oral doses in healthy subjects; type: in vivo, human; conditions: for Subjects with detectable plasma concentrations: single oral dose; for AUC values in CYP2C19 poor metabolizers relative to overall means: two CYP2C19 poor metabolizer subjects
[2] = Safety analysis: treatment-emergent adverse events after single doses; type: in vivo, human; conditions: healthy subjects; for Incidence of treatment-emergent adverse events: single-dose administration
Summary of the method: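 Open-label two-period crossover in 44 subjects aged 20–54. Each period gave one oral dose after an overnight fast of at least 8 h, with a 60-min postdose fast; washout at least 7 days. All dosed subjects were analysed. A treatment-emergent AE started or worsened after first dose and within 30 days of last dose. Terms were coded to MedDRA 13.1 system organ class and preferred term; the investigator judged relatedness. Results were summarised descriptively per regimen.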

[3] = cited from earlier work
intragastric pH = conditions: cited from earlier work
[4] = postdose, single dose 60 mg, healthy subjects

Compound | Subjects with detectable plasma concentrations ([1]; 12 hours postdose) [%] | Subjects with detectable plasma concentrations ([1]; 16 hours postdose) [%] | Subjects with detectable plasma concentrations ([1]; 24 hours postdose) [%] | Time of first peak of mean plasma concentration-time curve [1, 4] | Time of second peak of mean plasma concentration-time curve [1, 4] [h] | AUC values in CYP2C19 poor metabolizers relative to overall means [1] | Adverse events considered related to the study drug by the investigator ([2]; single dose) | Incidence of flatulence ([2]; single dose) [%] | Incidence of headache ([2]; single dose) [%] | Incidence of joint injury ([2]; single dose) [%] | Incidence of treatment-emergent adverse events [2] [%] | Time of first peak of plasma concentration-time profile ([3]; after administration) [h] | Half-life [3] [h] | Time of second peak of plasma concentration-time profile ([3]; postdose) [h] | Percentage of time with intragastric pH > 4 (intragastric pH; 0–24 hours after the same dose (60 mg)) | Adverse events reported by two or more subjects ([2]; single dose) | Increase in bioavailability at steady state ([3]; after five days of once-daily dosing) [fold] | Time of maximum plasma concentrations ([3]; postdose) | Percentage of time with intragastric pH > 4 (intragastric pH; 0–24 hours after the same dose (40 mg), ref 10) [%] | Percentage of time with intragastric pH > 4 (intragastric pH; 0–24 hours after the same dose (40 mg), ref 12) [%]
Cc1c(OCC(F)(F)F)ccnc1C[S@@+]([O-])c1nc2ccccc2[nH]1 [dexlansoprazole] | 100 | 88 | 63 | approximately 2 hours | ~5 | substantially higher | only one adverse event (nausea) | 5 | 9 | 5 | 21 | 1 to 2 | 1 to 2 | 4 to 5 | approximately 60% |  |  |  |  | 
COc1ccc2nc([S@@+]([O-])Cc3ncc(C)c(OC)c3C)[nH]c2c1 [esomeprazole] | 80 | 39 | 9 |  |  | substantially higher |  |  |  |  | 14 |  |  |  |  | No adverse event | ~2.5 | approximately 1.6 hours | 54 | 52
